NPY Y1 blocker: antagonists of human neuropeptide Y receptor Y1. P25929. 200,000 compounds, 1% hits. inhibition, % at 3.6 µM. HEK293-CNG Y1 cells, membrane potential fluorescence; NPY at EC95, then isoproterenol;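 active = inhibition above the campaign mean inhibition of all tested compounds plus 3 SD, cut at about 20% in these data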
Target sequence (P25929 whole entry, looked up): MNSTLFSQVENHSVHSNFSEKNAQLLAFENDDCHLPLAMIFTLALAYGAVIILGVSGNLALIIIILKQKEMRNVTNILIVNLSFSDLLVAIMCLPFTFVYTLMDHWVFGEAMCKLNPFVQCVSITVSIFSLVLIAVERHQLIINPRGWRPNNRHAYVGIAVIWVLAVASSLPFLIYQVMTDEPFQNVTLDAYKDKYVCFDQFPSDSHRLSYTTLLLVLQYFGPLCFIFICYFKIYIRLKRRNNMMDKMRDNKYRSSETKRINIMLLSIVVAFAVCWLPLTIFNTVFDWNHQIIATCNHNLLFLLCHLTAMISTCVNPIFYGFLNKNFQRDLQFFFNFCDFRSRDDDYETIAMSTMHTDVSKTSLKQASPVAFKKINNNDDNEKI
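System: HEK293 cells with Y1 receptor plus CNG channel / Probe or stimulus: NPY 25 nM then isoproterenol 1 µM plus Ro 20-1724 25 µM / Compound: one concentration, 3.6 µM, in 0.4% DMSO / Schedule: compound incubation 1 h at room temperature, readout 45 min post-stimulation / Measured by: membrane potential fluorescence / Read-out: % inhibition of NPY effect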
NPY-Y2 PAM-ag: potentiators or agonists of human neuropeptide Y receptor Y2; P49146; cells expressing NPY-Y2, potentiator/agonist read-out; activation, % at 3.6 µM; 220,000 compounds, 0.45% hits; AID 1359; in the data active = activation above about 27%;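 also: cells stimulated with NPY near EC25 plus isoproterenol at EC100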
NPY Y2 blocker: antagonists of human neuropeptide Y receptor Y2; NPY-Y2 expressing cells, antagonist mode; inhibition, % at 2.7 µM; 140,000 compounds, 0.99% hits; AID 793
NPY-Y1 PAM-ag: potentiates or activates human NPY-Y1 receptor; NPY-Y1 expressing cells, potentiator/agonist activation; activation, % at 3.6 µM; 220,000 compounds, 0.37% hits; AID 1304; in the data active = activation above about 33%, passing the limit was not always enough;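 also: cells stimulated with NPY at EC10 then isoproterenol at EC100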
NPY-Y1 ant conf: human NPY-Y1 antagonism, confirmation | shares compounds with NPY Y1 blocker | HEK293-CNG NPY-Y1, membrane potential fluorescence, cAMP; NPY challenge against isoproterenol-raised cAMP | inhibition, % at 3.6 µM | 1,200 compounds, 21% hits | AID 1254; in the data active = inhibition above about 20%
NPY-Y2 antag ct: human NPY-Y2 antagonism in NPY-Y1 counter-screen; shares compounds with NPY Y1 blocker; HEK293 NPY-Y2 CNG membrane potential fluorescence; cells given NPY, then isoproterenol; inhibition, % at 3.6 µM; 1,200 compounds, 28% hits
Hits are given with their value; – = inactive; · = not tested or not shown. Rows were chosen to be rich in hits. Some 1.9% of all compounds tested hit in one or more screens of this group. Rule as the data show it, unless noted: active = inhibition above about 17%; inactive = the rest.

SMILES | NPY Y1 blocker | NPY-Y2 PAM-ag | NPY Y2 blocker | NPY-Y1 PAM-ag | NPY-Y1 ant conf | NPY-Y2 antag ct
Cc1cc(NC(=O)C23CC4CC(C2)CC(n2cnc([N+](=O)[O-])n2)(C4)C3)no1 | – | – | · | – | · | ·
CCN(CC)c1ccc(NC(=O)COC(=O)c2cccs2)cc1 | 21 | – | – | – | – | –
Cc1nc(Nc2ccc(O)cc2)c2c3c(sc2n1)CCCC3 | · | – | · | – | · | ·
Cc1ccc(OCc2nnc(SCC(=O)c3ccccc3)n2Cc2ccco2)cc1 | – | – | – | – | · | ·
Cc1cccc(C)c1NC(=O)c1c(C)nn(-c2ccccc2)c1Cl | 32.4 | – | – | – | – | –
CCOC(=O)c1cnc2ccc(OC)cc2c1Nc1ccc2c(c1)OCCO2 | 39 | – | – | – | – | –
Cc1cccc(NC(=O)N2CCCC2C(=O)Nc2ccccc2)c1 (stereo not given) | – | – | · | – | · | ·
COc1ccc(/C=C(\NC(=O)c2ccccc2)C(=O)OCC2CCCN3CCCCC23)cc1OC (stereo not given) | – | – | · | – | · | ·
COc1ccc(OC)c(-n2c(-c3cc(-c4ccccc4)n[nH]3)n[nH]c2=S)c1 | – | – | – | – | · | ·
O=C(COC(=O)c1ccc(S(=O)(=O)NCc2ccco2)cc1)NC1CCCCCC1 | – | – | – | – | · | ·
COC(=O)c1ccc(CN2CCC(CO)(Cc3ccccc3Cl)CC2)cc1 | – | – | · | – | · | ·
CCN(CC)CCCNc1nc2ccccc2[nH]1 | 30.1 | – | – | – | – | –
CC1CCCCC1NC(=O)CN1C(=O)NC(Cc2ccccc2)(Cc2ccccc2)C1=O (stereo not given) | 24 | – | – | – | 31 | 28
COc1cccc(NC(=O)c2cc(-c3ccncc3)nc3c(C)cc(C)cc23)c1 | 22 | – | · | – | 28 | 29
NCCOc1ccc(C23CC4CC(CC(C4)C2)C3)cc1 | 22 | – | · | – | 21 | 35
FC(F)(F)c1cc(-c2ccco2)nc(-n2nc(C(F)(F)F)cc2C2CC2)n1 | 21 | – | – | – | – | –
CNc1nc(C23CC4CC(CC(C4)C2)C3)cs1 | – | – | · | – | · | ·
COc1ccc(CCN(Cc2ccccn2)C(=S)Nc2ccccc2Cl)cc1OC | 28 | – | · | – | – | –
COc1ccc(-c2n(Cc3ccccc3)c3ccccc3[n+]2Cc2ccccc2)cc1 | 61.6 | – | · | – | – | 21.6
CN(C)c1cc(NC(=O)CNC(C)(C)CC(C)(C)C)c2ccccc2n1 | 28 | – | · | – | 23 | 42
Cc1cccc[n+]1CCCCCCCCCC[n+]1ccccc1C | – | – | · | – | · | ·
CN(C)CCSc1nc(-c2ccccc2)nc2c1CCC2 | 24 | – | – | – | – | 20
O=C(Cn1cc(C(=O)C(F)(F)F)c2cc(Br)ccc21)N1CCOCC1 | – | – | · | – | · | ·
O=C(COC(=O)CNC(=O)c1ccc(Cl)cc1)Nc1cccc(S(=O)(=O)N2CCCC2)c1 | · | – | · | – | · | ·
Cc1ccc(C2C(C(=O)c3cccs3)=C(O)C(=O)N2c2nnc(C)s2)cc1 (stereo not given) | 27.2 | – | · | – | 30.5 | 20.7
SMILES | NPY Y1 blocker | NPY-Y2 PAM-ag | NPY Y2 blocker | NPY-Y1 PAM-ag | NPY-Y1 ant conf | NPY-Y2 antag ct
CC(C)(C)c1ccc(OCC(=O)Nc2ccc3c4c(cccc24)C(=O)NC3=O)cc1 | – | – | · | – | · | ·
COc1ccc(OCc2nnc(SCC(=O)c3ccccc3)o2)cc1 | – | – | · | – | · | ·
COc1ccccc1/C=C1\SC(=S)N(CC(=O)Nc2nnc(C)s2)C1=O | – | – | · | – | · | ·
O=C(COc1ccccc1Cc1ccccc1)NCCCN1CCOCC1 | · | – | · | – | · | ·
CCOc1cc(C2C3=C(CC(C)(C)CC3=O)Nc3n[nH]c(C)c32)ccc1O (stereo not given) | 42 | – | · | – | 26 | 40
Cc1ccccc1CN(C)C(C)C(=O)Nc1ccccc1F (stereo not given) | 23 | – | · | – | – | –
O=S(=O)(c1ccc(-c2ccccn2)s1)N1CCC2(CC1)OCCO2 | · | – | · | – | · | ·
CCOC(=O)c1c(C)n(C)c2cc(Br)c(O)c(O)c12 | · | – | · | – | · | ·
O=C(O)c1cc2c(s1)-c1ccccc1CC2 | 21 | – | – | – | – | –
C=CCNC(=O)c1onc(CSc2ccc(Cl)cc2)c1C(=O)O | 22.1 | – | – | – | – | –
Cc1cc(Nc2ccc([N+](=O)[O-])cc2)nc2ccccc12 | 24 | – | · | – | – | –
CCOC(=O)c1c(CSc2cccs2)n(C)c2cc(Br)c(O)c(CN(C)C)c12 | 59.4 | – | · | – | 51.2 | 47.8
Cc1ccc(C2CC(C(F)(F)F)n3nc(C(=O)Nc4c(C)n(C)n(-c5ccccc5)c4=O)cc3N2)cc1 (stereo not given) | – | – | · | – | · | ·
O=c1c(-c2ccc(Cl)cc2)cnc2n1CCS2 | – | – | · | – | · | ·
Cc1cc(-c2ccccc2)nc(Oc2ccc(C(C)(C)C)cc2)c1S(C)(=O)=O | 23 | – | – | – | – | –
COc1ccc(/C(N)=N/OC(=O)CSc2ccc(C)cc2)cc1OC | 21.4 | – | – | – | – | –
COc1ccc(-c2csc(N(CCc3ccccc3)C(=O)COc3ccccc3)n2)cc1 | 32 | – | – | – | – | –
COc1ccc(N(C)S(=O)(=O)c2cccc(C(=O)N(C)Cc3ccc(C)o3)c2)cc1 | 31 | – | · | – | – | –
CCOC(=O)c1ccc(Nc2ncnc3ccc(C)cc23)cc1 | 45 | – | – | – | – | –
CCc1ccc(CNCc2ccc(OCC(O)CN(C)Cc3ccccc3)cc2)nc1 (stereo not given) | 26 | – | · | – | – | 27
CC(Sc1c[nH]c2ccccc12)C(=O)O (stereo not given) | 27.5 | – | – | – | – | –
CCCCCC(O)(CCCCC)C(=O)NNc1ccccc1 | 25 | – | – | – | – | –
O=C1COc2ccc(C(=O)COC(=O)Cc3ccsc3)cc2N1 | – | – | · | – | · | ·
CCn1nnc(-c2ccccc2NC(=O)c2ccc(-n3cnnn3)cc2)n1 | 23 | – | – | – | – | –
C(=C\c1ccccn1)/c1cccnc1 | · | – | · | – | · | ·
COCCCn1c(SCc2ccc(OC)cc2)nc2cc(OC)c(OC)cc2c1=N | – | – | – | – | · | ·
COc1ccc(CCC(=O)Nc2cc(S(C)(=O)=O)ccc2Cl)cc1 | – | – | · | – | · | ·
COC(=O)/C(=N/Nc1ccccc1C)N1CCCc2ccccc21 | 36 | – | – | – | – | –

Bioassay records: PubChem BioAssay, The Scripps Research Institute Molecular Screening Center
